TRPC4 PAM: allosteric potentiators of mouse TRPC4 channel; B-score at 10 µM; 310,000 compounds, 0.42% hits; HEK293 TRPC4beta/mu-opioid, DAMGO EC20, Fluo-4 Ca2+ flux; active compounds read high; Q9QUQ5; AID 2227;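 active = B-score of calcium response area above 5 SD of library B-scores, with initial fluorescence ratio within 5 SD of library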;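 note: B-score of integrated fluorescence ratio over time as area under calcium response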
TRPC6 inh: blocks the mouse TRPC6 cation channel | B-score at 10 µM | AID 2553 | 310,000 compounds, 1.1% hits | HEK293-TRPC6, membrane potential dye, ACh-evoked depolarization; active compounds read low | Q61143;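 active = B-score under library mean minus 3 SD, initial fluorescence not abnormally high, positive integrated signal ratio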;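 note: B-score derived from integrated fluorescence ratio over the kinetic read; more negative B-score means stronger inhibition of depolarization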
TRPC4 block: inhibitors of mouse TRPC4 channel. Q9QUQ5. HEK293 TRPC4beta/mu-opioid, DAMGO-evoked Fluo4 calcium flux; active compounds read low. B-score at 10 µM. 300,000 compounds, 0.39% hits;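 active = B-score over 3 SD under the library average, no early fluorescence shift, positive overall ratio signal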
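Assay system: TRPC4beta/mu-opioid receptor HEK293 cell line; compound dosing: single concentration per test compound; detection: Fluo4 Ca2+ flux fluorescence; evaluation: per-well B score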
TRPC4 agonist: opens the mouse TRPC4 cation channel; Q9QUQ5; HEK293 TRPC4beta/mu-opioid, Fluo4 calcium fluorescence; active compounds read high; B-score at 10 µM; 310,000 compounds, 0.49% hits; AID 2237;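 active = B-score above 5 SD of library B-scores, and initial fluorescence ratio not above library mean plus 5 SD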;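 note: positive B-score marks a calcium rise read as TRPC4 activation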
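Assay system – TRPC4beta and mu-opioid receptor HEK293 stable cells · Measured by – Fluo4 fluorescence, kinetic · Schedule – dye loading 45 min room temperature, 110 s kinetic read · Read-out – B-scored integrated calcium fluorescence ratio · Controls – buffer and maximal DAMGO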
TRPC6 act: mouse TRPC6 channel activation; Q61143; HEK293-TRPC6 membrane potential dye fluorescence; active compounds read high; B-score at 10 µM; 310,000 compounds, 0.13% hits; AID 2550;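 active = B-score of the integrated fluorescence ratio above library mean plus 3 SD, and starting fluorescence ratio within library mean plus 5 SD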;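 note: higher score means more depolarization so channel activation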
TRPC4 sel inh 2: second selectivity test of TRPC6 inhibitors: effect on mouse TRPC4. 920 compounds, 42% hits. HEK293 TRPC4/MOR, membrane potential dye fluorescence; channel activated by saturating DAMGO dose. shares compounds with TRPC6 inh. inhibition, % at 10 µM;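 active = compounds whose fluorescence signal differed from control wells by over 3 SD, either direction, in both duplicate plates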
TRPC4 spec: tests whether TRPC6 inhibitors also affect mouse TRPC4. HEK293 TRPC4/mu-opioid, membrane potential fluorescence. activity change, negative = inhibition, % at 10 µM. shares compounds with TRPC6 inh. 920 compounds, 61% hits. AID 2777;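 active = rise or fall in signal beyond 3 SD of buffer-only wells in both replicate plates, either sign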;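 note: integrated kinetic ratio of fluorescence range over baseline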
HEK293 MPD ctr 2-1: parental HEK293 nonspecific activity of TRPC6 inhibitors, second screen. signal change vs control, % at 10 µM. AID 2779. parental HEK293 membrane potential dye fluorescence; maximal acetylcholine challenge after compound addition. shares compounds with TRPC6 inh. 920 compounds, 31% hits;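 active = membrane potential signal moving either way by over 3 SD of the maximum-effect control, in both duplicate plates, meaning non-specific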
HEK293 MPD ctr-1: parental HEK293 nonspecific activity of TRPC6 inhibitors; shares compounds with TRPC6 inh; parental HEK293 membrane potential dye fluorescence; membrane potential signal change, % at 10 µM; 920 compounds, 60% hits; AID 2780;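 active = membrane potential signal shifting up or down by more than 3 SD of buffer-only wells, on both duplicate plates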
HEK293 MPD ctr-2: counter-screen for TRPC6 modulators: effect in parental HEK293 cells; shares compounds with TRPC6 inh; membrane potential dye fluorescence; membrane potential signal change, % at 10 µM; 2,400 compounds, 51% hits;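 active = membrane potential signal moves up or down beyond 5 SD from buffer-only wells, on both duplicate plates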
HEK293 MPD ctr 2-2: second counter-screen for TRPC6 modulators: effect in parental HEK293 cells. inhibition, % at 10 µM. shares compounds with TRPC6 inh. membrane potential dye fluorescence; after compound, maximal acetylcholine stimulation. 2,400 compounds, 14% hits;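 active = membrane potential signal drops by more than 5 SD from the mean control signal, in both duplicate plates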;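 note: plate controls were acetylcholine ECmax control wells for no effect and buffer only wells for full effect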
TRPC4/MOR mod: mouse TRPC4 off-target activity of TRPC6 modulators. shares compounds with TRPC6 inh. HEK293 TRPC4/mu-opioid, membrane potential fluorescence. percent change from control (negative = decrease, positive = increase), % at 10 µM. 2,400 compounds, 69% hits. AID 488927;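 active = membrane potential signal moved up or down beyond 5 SD of buffer control wells, in both duplicate plates, actives on both sides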;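 note: plate controls were assay buffer wells for no effect and DAMGO maximal-effect wells for full effect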
TRPC4/MOR inh 2: second selectivity test of TRPC6 modulators against mouse TRPC4; shares compounds with TRPC6 inh; HEK293 TRPC4/mu-opioid, membrane potential dye fluorescence; stimulated with maximal-effect DAMGO; inhibition, % at 10 µM; 2,400 compounds, 55% hits; AID 488928;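 active = drop in membrane potential signal beyond 5 SD of the control wells in both duplicate plates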;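 note: TRPC4 counter screen for TRPC6 hits run under conditions tuned for TRPC6 not TRPC4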
TRPC6 inh conf: mouse TRPC6 inhibitor confirmation; shares compounds with TRPC6 inh; HEK293-TRPC6, membrane potential dye, ACh-evoked depolarization; inhibition, % at 10 µM; 3,300 compounds, 43% hits;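 active = fluorescence ratio falls more than 5 SD below the full-stimulation control mean, in both duplicate runs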;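 note: integrated fluorescence ratio of peak minus minimum over baseline after agonist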
TRPC6 act confirm: confirmation of mouse TRPC6 activators. HEK293-TRPC6 membrane potential dye fluorescence, FDSS. 2,800 compounds, 11% hits. shares compounds with TRPC6 inh. activation, % at 10 µM;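 active = ratio signal rise beyond 5 SD above unstimulated control wells' mean, seen in both duplicate runs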;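 note: plate controls were buffer EC0 wells for no effect and acetylcholine ECmax response for full effect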
Numbers without * were called inactive. An excerpt weighted towards active compounds, which were near 2.3% of everything screened.

Results for c1ccc(-c2cc3c(N4CCCC4)ncnc3s2)cc1 ?
TRPC4 PAM: inactive; TRPC6 inh: inactive; TRPC4 block: inactive; TRPC4 agonist: inactive; TRPC6 act: inactive

What do the screens show for `O=C(O)CNC(=O)C12CC3CC(CC(Cl)(C3)C1)C2`?
TRPC4 PAM: inactive; TRPC6 inh: inactive; TRPC4 block: inactive; TRPC4 agonist: inactive; TRPC6 act: inactive

How did CCOC(=O)c1cnc2ccc(C(=O)OC)cc2c1Nc1ccc(C(=O)O)cc1 do in these assays?
TRPC4 PAM: inactive; TRPC6 inh: -5.18*; TRPC4 block: inactive; TRPC4 agonist: inactive; TRPC6 act: inactive; HEK293 MPD ctr-2: -247.5%*; HEK293 MPD ctr 2-2: inactive; TRPC4/MOR mod: -37.0%*; TRPC4/MOR inh 2: 43.0%*; TRPC6 inh conf: inactive; TRPC6 act confirm: inactive

What do the screens show for `CCn1cc(C(=O)NNC(=O)c2ccc(Cl)cc2)c(=O)c2ccc(C)nc21`?
TRPC4 PAM: inactive; TRPC6 inh: inactive; TRPC4 block: inactive; TRPC4 agonist: inactive; TRPC6 act: inactive

How did CCOC(=O)CN1C(=O)C(=O)N(Cc2c(Cl)cccc2Cl)C1=O do in these assays?
TRPC4 PAM: inactive; TRPC6 inh: -5.57*; TRPC4 block: inactive; TRPC4 agonist: inactive; TRPC6 act: inactive; HEK293 MPD ctr-2: inactive; HEK293 MPD ctr 2-2: inactive; TRPC4/MOR mod: inactive; TRPC4/MOR inh 2: inactive; TRPC6 inh conf: inactive; TRPC6 act confirm: inactive

What do the screens show for `OC(CNCCCCNCC(O)C(F)(F)F)C(F)(F)F` (stereo not given)?
TRPC4 PAM: inactive; TRPC6 inh: inactive; TRPC4 block: inactive; TRPC4 agonist: inactive; TRPC6 act: inactive

Results for N#CCCN(C(=O)COC(=O)c1ccc(CNS(=O)(=O)c2ccc(F)c(Cl)c2)cc1)c1ccc(F)cc1 ?
TRPC4 PAM: inactive; TRPC6 inh: inactive; TRPC4 block: inactive; TRPC4 agonist: inactive; TRPC6 act: inactive

What do the screens show for `Cc1ccc(CNCCC2=CCCCC2)cc1`?
TRPC4 PAM: inactive; TRPC6 inh: -7.09*; TRPC4 block: inactive; TRPC4 agonist: inactive; TRPC6 act: inactive; TRPC4 sel inh 2: inactive; TRPC4 spec: inactive; HEK293 MPD ctr 2-1: inactive; HEK293 MPD ctr-1: inactive; TRPC6 inh conf: inactive; TRPC6 act confirm: inactive

How did CCN(c1ccc(NC(=O)c2ccc(Cl)nc2)cc1)C(C)C do in these assays?
TRPC4 PAM: inactive; TRPC6 inh: -6.53*; TRPC4 block: inactive; TRPC4 agonist: inactive; TRPC6 act: inactive; HEK293 MPD ctr-2: inactive; HEK293 MPD ctr 2-2: inactive; TRPC4/MOR mod: inactive; TRPC4/MOR inh 2: inactive; TRPC6 inh conf: inactive; TRPC6 act confirm: inactive

How did CCN(CC)CCN(C(=O)c1ccc(Br)s1)c1nc2cc3c(cc2s1)OCCO3 do in these assays?
TRPC4 PAM: inactive; TRPC6 inh: inactive; TRPC4 block: inactive; TRPC4 agonist: inactive; TRPC6 act: inactive

How did CCc1ccccc1NC(=O)COC(=O)c1cccs1 do in these assays?
TRPC4 PAM: inactive; TRPC6 inh: inactive; TRPC4 block: inactive; TRPC4 agonist: inactive; TRPC6 act: inactive

Results for CCOc1ccc2c(C)nc(NC3=NC(C)(C)C=C(C)N3)nc2c1 ?
TRPC4 PAM: inactive; TRPC6 inh: -5.13*; TRPC4 block: -9*; TRPC4 agonist: inactive; TRPC6 act: inactive; HEK293 MPD ctr-2: inactive; HEK293 MPD ctr 2-2: inactive; TRPC4/MOR mod: inactive; TRPC4/MOR inh 2: inactive; TRPC6 inh conf: inactive; TRPC6 act confirm: inactive

How did CC1CCCN(C(=O)c2ccc3c(c2NCCO)C(=O)c2ccccc2C3=O)C1 (stereo not given) do in these assays?
TRPC4 PAM: inactive; TRPC6 inh: -5.92*; TRPC4 block: inactive; TRPC4 agonist: inactive; TRPC6 act: inactive; HEK293 MPD ctr-2: -235.0%*; HEK293 MPD ctr 2-2: inactive; TRPC4/MOR mod: -36.0%*; TRPC4/MOR inh 2: 68.5%*; TRPC6 inh conf: 49.0%*; TRPC6 act confirm: inactive

How did Cc1ccccc1OCCCCN1CCCCC1 do in these assays?
TRPC4 PAM: inactive; TRPC6 inh: inactive; TRPC4 block: inactive; TRPC4 agonist: inactive; TRPC6 act: inactive

How did O=C(CCCl)N1CCCC2(CCCCC2)C1 do in these assays?
TRPC4 PAM: inactive; TRPC6 inh: inactive; TRPC4 block: inactive; TRPC4 agonist: inactive; TRPC6 act: inactive

What do the screens show for `CCCCc1ccc(/C(C)=N/Nc2cc(N3CCOCC3)nc(C)n2)cc1`?
TRPC4 PAM: inactive; TRPC6 inh: -5.23*; TRPC4 block: inactive; TRPC4 agonist: inactive; TRPC6 act: inactive; HEK293 MPD ctr-2: inactive; HEK293 MPD ctr 2-2: inactive; TRPC4/MOR mod: inactive; TRPC4/MOR inh 2: inactive; TRPC6 inh conf: inactive; TRPC6 act confirm: inactive

Assay outcomes: PubChem BioAssay, Johns Hopkins Ion Channel Center
